Screening data from PubChem.
The list is not random: actives were taken first. Their share in the collection is about 2.3%.
CSN inh = inhibitors of human CSN-mediated cullin deneddylation; Purified CSN, SCF-Nedd8-OG deneddylation, fluorescence polarization; inhibition, % at 12.5 µM; 360,000 compounds, 0.38% hits;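 active = pattern-corrected inhibition above about 35%, with an unprinted fluorescence ratio check between 0.5 and 1.5, limit read from the data, passing the limit was not always enough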
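Test system: Human Csn5 produced in HEK293T cells | Compound: 12.5 µM single point | Times: 90 min, room temperature | Signal: Fluorescence polarization readout | Read-out basis: % inhibition of substrate cleavage by Csn5 | Controls: no-enzyme wells high, enzyme-with-substrate wells low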
SKN-1 block = blocks SKN-1 activity in C. elegans. C. elegans VP596 Pgst-4::GFP/RFP ratio, acrylamide-induced, 24 h. inhibition, % at 21.8 µM. 360,000 compounds, 0.49% hits. AID 624304;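 active = interference check ratio from 0.5 to 1.5 plus GFP to RFP signal ratio inhibition reaching or exceeding a fixed threshold, cut at about 30% in these data, passing the limit was not always enough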
Rpn11 inh = blocks the human proteasome subunit Rpn11; 360,000 compounds, 0.59% hits; human 26S proteasome, Ub4-pepOG fluorescence polarization; 20S core pre-blocked with epoxomicin; inhibition, % at 20 µM;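 active = inhibition at 20 µM, scaled to each plate's controls, above about 33%, limit read from the data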
Target sequence (O00487 whole entry, looked up): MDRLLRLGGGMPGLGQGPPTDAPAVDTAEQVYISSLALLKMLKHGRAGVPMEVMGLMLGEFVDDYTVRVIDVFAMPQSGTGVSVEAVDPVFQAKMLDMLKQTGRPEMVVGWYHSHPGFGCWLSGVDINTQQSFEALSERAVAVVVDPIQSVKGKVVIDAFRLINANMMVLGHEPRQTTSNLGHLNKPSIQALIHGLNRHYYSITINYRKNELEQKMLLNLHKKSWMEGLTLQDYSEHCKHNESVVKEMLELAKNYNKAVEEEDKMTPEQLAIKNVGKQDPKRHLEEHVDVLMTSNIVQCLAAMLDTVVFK
SUMO1-SIM PPI = SUMO1-SIM interaction modulation. SUMO1 binding to a labelled peptide, TR-FRET, 1 h. inhibition, % at 20 µM. 360,000 compounds, 0.33% hits. AID 602429; in the data active = inhibition above about 37%
Target sequence (P63165 whole entry, looked up): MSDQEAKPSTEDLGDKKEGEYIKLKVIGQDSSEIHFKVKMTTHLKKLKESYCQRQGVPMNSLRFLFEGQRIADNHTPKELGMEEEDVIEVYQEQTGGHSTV
MT1-MMP act inh = MT1-MMP (human) activation inhibition; P50281; GFP/RFP ratio change, % at 20 µM; HT1080 RFP-PRO-GFP cells, GFP/RFP ratio fluorescence, overnight; percent of plate control window, DMSO zero; 360,000 compounds, 0.061% hits; AID 651647;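 active = GFP/RFP ratio change of at least 30% with cell ATP level not reduced by more than half and red fluorescence within 50% of control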
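Read-out: GFP/RFP fluorescence ratio; Test system: RFP-PRO-GFP reporter HT1080 cells; Compound dosing: single-point 20 µM compound, 1% DMSO; Times: overnight compound exposure at 37 °C.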
DNMT1 inh = DNMT1 (human) enzyme inhibition; DNMT1 molecular beacon, Hinp1I cleavage, fluorescence; inhibition (reported as % activation of signal), % at 10 µM; 360,000 compounds, 0.83% hits; AID 588458; in the data active = inhibition above about 50%
Hits are given with their value; . = inactive; / = no result given; ! = not active in a repeat.

SMILES	CSN inh	SKN-1 block	Rpn11 inh	SUMO1-SIM PPI	MT1-MMP act inh	DNMT1 inh
CCOC(=O)/C(C#N)=C\c1ccc(O)c(OC)c1	.	.	.	.	.	.
Cc1nn(-c2ccc(F)cc2)c2sc(C(=O)N3CCCCCC3)cc12	.	48	.	.	.	.
CCCOc1ccc(/C=C2\SC(=S)N(CC3CCCO3)C2=O)cc1 (stereo unspecified)	.	.	.	.	.	.
CCCOc1ccc(-c2nc(OCC)c3ccccc3n2)cc1	.	.	.	.	.	.
O=C(C1=C[C@@H]2[C@H]3C(=O)N(c4cccc(Cl)c4)C(=O)[C@H]3[C@@H](C(=O)c3ccc(Cl)cc3)N2C=C1)c1ccccc1	.	.	.	.	.	69
CCOc1ccc(C2C(C#N)=C(N)Oc3cc(O)ccc32)cc1OCC (stereo unspecified)	.	.	.	.	.	.
O=C(Nc1ccc2nc(-c3ccccc3)[nH]c2c1)c1ccco1	.	.	.	.	.	.
COc1ccc(-c2nn(CC(=O)Nc3ccc(Cl)c(Cl)c3)c(=O)c3ccccc23)cc1	.	39	.	.	.	.
O=C(Nc1cccc(C(F)(F)F)c1)c1ccc2nc(-c3ccco3)c(-c3ccco3)nc2c1	.	.	.	.	.	85
CC(C)Oc1ccc(CN2CCC2(C)C(=O)Nc2cccc(Oc3ccccc3)c2)cc1 (stereo unspecified)	.	.	.	.	.	.
CCOc1ccccc1NC(=O)CCS(=O)(=O)c1ccc(Br)cc1	.	.	.	56.6	.	104.6
CCOC1=C2[C@@H](CN(S(=O)(=O)c3ccc(C)cc3)[C@H]2c2cccc3ccccc23)[C@H]2C(=O)NC(=O)[C@H]2C1	.	.	.	.	.	.
CCOC(=O)CN1CC23C=CC(O2)C(C(=O)NCc2cccs2)C3C1=O (stereo unspecified)	.	37.4	.	.	.	.
CSCc1cc(C(=O)NCCN2CCOCC2)c(N)s1	.	.	/	.	.	/
CN(C)c1ccc(C(=N)Cc2ccc3ccccc3n2)cc1	44.2	.	.	.	.	.
CCOC(=O)c1c(NC(=S)Nc2ccc(OCC)cc2)sc2c1CCN(C)C2	.	.	.	.	.	.
CCC(=O)Nc1ccc(NC(=S)NC(=O)c2cc3ccccc3o2)cc1	.	.	.	.	.	.
O=C(NCc1cccnc1)/C(=C/c1ccc(-c2cccc(Cl)c2)o1)S(=O)(=O)c1ccccc1	.	.	.	.	/	.
CC(C)(C(=O)N1CCC1(C)C(=O)NS(=O)(=O)c1ccccc1Cl)c1ccccc1 (stereo unspecified)	.	.	.	.	.	.
CN(C)CCCn1c(=S)[nH]c2ccccc2c1=O	.	.	.	.	.	.
O=C(COC(=O)/C=C/c1cccc(F)c1)NCc1ccc2c(c1)OCO2	.	.	.	.	.	.
CCCCn1cc(SCC(=O)O)c2ccccc21	59	.	.	.	.	.
Cc1cnc(CNc2nc3cc(-c4ccccc4C)sc3c(=O)n2C)cn1	.	.	.	.	.	.
NC(=O)CC(NC(=O)Cc1ccc(Br)cc1)c1ccc(NC2CCCCCCC2)c([N+](=O)[O-])c1 (stereo unspecified)	.	.	/	.	.	.
OC(c1ccccc1)(c1nc(-c2ccc(F)c(Cl)c2)cs1)C(F)(F)F (stereo unspecified)	.	.	.	.	.	.
SMILES	CSN inh	SKN-1 block	Rpn11 inh	SUMO1-SIM PPI	MT1-MMP act inh	DNMT1 inh
CCCCCCn1c(N2CCN(c3cccc(Cl)c3)CC2)nc2c1c(=O)[nH]c(=O)n2C	.	38	.	.	.	.
Cc1ccc(S(=O)(=O)NCCCCC(NC(=O)OC(C)(C)C)C(=O)O)cc1 (stereo unspecified) (tested in a mixture with another compound)	.	35	.	.	.	.
Cc1ccc(/C=C2/NC(=O)N(c3ccccc3)C2=O)o1	.	.	.	.	.	.
Cn1c2ccc(F)cc2c2nc3ccccc3nc21	.	.	.	.	.	.
Cc1ccc(Cl)cc1NC1=C/C(=N\S(=O)(=O)c2cccs2)c2ccccc2C1=O	.	.	.	.	.	56.8!
Cc1cc(NS(=O)(=O)c2ccc(NC(=O)Cc3cccs3)cc2)no1	.	.	.	.	.	.
Cc1ccc(NS(=O)(=O)c2ccc(NC(=O)N3CCCCC3)cc2)cc1	.	.	.	.	.	.
N/C(=N\OC(=O)c1ccc(Br)o1)c1cccnc1	.	41.8	.	.	.	.
COC(=O)C[C@@H]1C=C[C@H](NC(=O)Nc2ccc(F)cc2)[C@@H](CO)O1	.	.	/	.	.	/
O=C1CN(C(=O)COC(=O)c2cccs2)c2ccccc2N1	.	.	.	.	.	.
C=CCNc1nc(-c2ccc(Cl)cc2)cs1	.	43	.	.	.	.
CCCNCc1cc(Cl)c(OCC)c(Cl)c1	.	42	.	.	/	.
CS(=O)(=O)N1N=C(c2cccs2)CC1c1ccccc1O (stereo unspecified)	.	41	.	.	.	.
CC(C)(C)c1cc(C(=O)O)n(Cc2ccc(Cl)cc2Cl)n1	.	.	.	49	.	.
CCCCCCNc1ccc(C(=O)OCC)cc1	124	.	.	.	.	.
O=S(=O)(O)c1ccc(O)c2cc(Nc3ccccc3)ccc12	.	.	.	120	.	96
CCOC(=O)C1=CCN(S(=O)(=O)c2ccccc2Br)C1c1ccc(Cl)c(Cl)c1 (stereo unspecified)	.	.	.	.	.	.
CC1Cc2cc(/C(O)=C3/C(=O)C(=O)N(CC4CCCO4)C3c3ccco3)ccc2O1 (stereo unspecified)	.	.	.	.	.	50
FC(F)(F)c1ccccc1Cc1c(-c2ccccc2)nc2ccc(Br)cn12	.	48	.	.	.	.
O=C(N/N=C/c1ccc(OC(=O)c2cccc(F)c2)cc1)c1cccnc1	41	.	.	.	.	.
COc1ccc(NC(=O)CC2(CC(=O)O)CCCC2)cc1	.	.	.	.	.	.
COc1ccc(-c2cc(=O)oc3c(C)c(OCC(=O)Nc4cccnc4)ccc23)cc1	89.6	.	.	41.3	.	.
CC(=O)N1C[C@H]2CON(C)[C@H]2C[C@H]1c1cccc(-c2ccccc2C)c1	.	.	.	.	.	.
C=CC(=O)Nc1ccc(Nc2nc(NC3CCC(N(C)C)CC3)nc3c2ncn3C(C)C)cc1 (stereo unspecified)	37.4	.	.	.	.	.
COc1ccc([C@@H]2C[C@H]3[C@@H](CN2S(=O)(=O)c2ccccc2)C(=O)C[C@@H](c2ccc(OC)cc2)N3S(=O)(=O)c2ccccc2)cc1	.	.	.	.	.	.
CCOC(=O)CN1CC23C=CC(O2)C(C(=O)NCc2ccc(C)cc2)C3C1=O (stereo unspecified)	.	.	.	.	.	.
C[C@H]1CN([C@@H](C)CO)S(=O)(=O)c2ccc(C#Cc3ccccn3)cc2O[C@@H]1CN(C)C(=O)C1CC1	.	.	.	.	.	.
COCCNC(=O)C1C(=O)Nc2ccccc2C(=O)N1Cc1ccccc1 (stereo unspecified)	.	.	/	.	.	/
